Here are results for 4 substances from article PMC10441566 (Acta biomaterialia, 2022).

A short description of data set [1]: Microscale thermophoresis. It is filed as binding. The note with it: MST; for Hill coefficient / cooperativity factor (n) of binding with CS: Hill fit, n > 1 positive, n < 1 negative cooperativity. Summed up:
(§1)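 Peptide labeled with 5-FAM at the N-terminus was spun at 14,000 g for 10 min, then used at 200 nM. MST was run at 50% excitation and 40% MST power, room temperature, with 20 s traces. A Hill fit of ΔF_Norm gave Kd and n. n=3 independent runs, mean ± SD.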

Data set [2] in a line: Microscale thermophoresis. The note with it: MST, HA titrated up to 2 μM (physiological SF concentration). It is filed as binding.
Data set [3] deals with γ-Globulin. Description: Microscale thermophoresis. It is filed as binding, bovine. Conditions: MST; for Hill coefficient / cooperativity factor (n) of binding with γ-Globulin: Hill fit. The essentials:
as §1
(In general: MST reads how a fluorescent partner responds to local heating, with and without ligand.)

Data set [4] is classed as in vivo. The note with it: quadriceps and patellar tendon, fat pad; rat, 24 h after IA injection, Cy5 label. Summed up: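 Healthy male Wistar rats (8–10 weeks, 350–400 g) received 50 μl of 300 μM Cy5-labeled test peptide intra-articularly through the patellar tendon, with saline controls. Legs were flexed to spread the dose, and rats were killed at 24 h. Harvested knee tissues were imaged by confocal microscopy at 10X, with Z-stacks reconstructed to X-Z sections for penetration depth. N=6 joints per treatment.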

For data set [5] the following is noted: solute concentration inside cartilage relative to surrounding bath; cited from earlier work.
The conditions of data set [6]: over 7-days desorption period; cited from earlier work.
A short description of data set [7]: Equilibrium intra-cartilage uptake of CPCs in bovine cartilage explants. The note with it: 30 μM CPC, 24 h, 37°C; for Intra-cartilage uptake in presence of HA (comparison between CPCs): 3 mg/ml HA; for Intra-cartilage uptake in presence of BSA (comparison between CPCs) / Intra-cartilage equilibrium uptake ratio (RU): 12 mg/ml BSA; for Intra-cartilage equilibrium uptake ratio (RU): Healthy (simulated) SF: 3 mg/ml HA, 0.1 mg/ml DLPC in PBS pH 7.4, bath fluorescence, mean, n >= 6; for Reduction of intra-cartilage uptake in Healthy SF relative to PBS: Healthy SF vs PBS.

Turning to (AK)7AFAFAF [CPC +F], in data set [1], the “Binding with CS-GAG compared with CPC +N” value was “stronger binding” and the “Hill coefficient / cooperativity factor (n) of binding with CS” value was 1.6.
Take (AK)7ANANAN [CPC +N]: in data set [1], the “Hill coefficient / cooperativity factor (n) of binding with CS” value was 0.8.
RRRR(AARRR)3 R [CPC +14A]: in data set [2], the “Binding with HA as ligand” value is on record as “completely unbound”. Further, in data set [3], the “Kd with γ-Globulin, fold lower than that of CPC +14N” value is on record as 1.8 x and the “Hill coefficient / cooperativity factor (n) of binding with γ-Globulin” value is reported as 0.67. The “Confocal fluorescence signal in less GAG-rich tissues” value in data set [4] is listed as “weak fluorescence signal”. The Intra-cartilage uptake in data set [5] is 350. Further, in data set [6], the Retained within cartilage is given as over 95%. In data set [7], the “Intra-cartilage uptake in presence of HA (comparison between CPCs)” value was “no significant difference”, the “Intra-cartilage uptake in presence of BSA (comparison between CPCs)” value is “no significant difference” and the “Reduction of intra-cartilage uptake in Healthy SF relative to PBS” value stood at 4.5 x. Further, the “Intra-cartilage equilibrium uptake ratio (RU)” value in data set [7] (12 mg/ml γ-Globulin) is on record as 80.
For the substance RRRR(NNRRR)3 R [CPC +14N], the “Hill coefficient / cooperativity factor (n) of binding with CS” value in data set [1] was found to be 1.6. In addition, the “Binding with HA as ligand” value in data set [2] is “completely unbound”. Moreover, the “Hill coefficient / cooperativity factor (n) of binding with γ-Globulin” value in data set [3] is reported as 0.67. For the same substance, the “Confocal fluorescence signal in less GAG-rich tissues” value in data set [4] is recorded as “weak fluorescence signal”. For the same substance, the “Intra-cartilage uptake in presence of phospholipids (DLPC), comparison” value in data set [7] (0.1 mg/ml DLPC) is recorded as “higher uptake than CPC +14A”. In addition, in data set [7], the “Intra-cartilage uptake in presence of HA (comparison between CPCs)” value is “no significant difference”, the “Intra-cartilage uptake in presence of BSA (comparison between CPCs)” value is “no significant difference” and the “Reduction of intra-cartilage uptake in Healthy SF relative to PBS” value was 2.7 x. Besides, in data set [7] (12 mg/ml γ-Globulin), the “Intra-cartilage uptake relative to CPC +14A (fold higher)” value stood at 2.8 x and the “Intra-cartilage equilibrium uptake ratio (RU)” value is 120. Moreover, the “Intra-cartilage uptake relative to CPC +14A (fold higher)” value in data set [7] (Healthy SF) is 1.5 x. Also, the “Intra-cartilage uptake relative to CPC +14A (fold higher)” value in data set [7] (OA SF) was 2 x.
